Experiments:
[1] = Half life in aqueous buffer assessed as nitric oxide release at pH 7.4; format: physicochemical
[2] = tested on: DLD-1; experiment: Antiproliferative activity against human DLD1 cells assessed as cell viability at 75 uM after 72 hrs by MTT assay in presence of Escherichia coli NTR and NADPH relative to control; format: functional; conditions: DLD-1, 72 h, read-out: Activity
Procedure, shortened: (§1)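 DLD-1 human colon adenocarcinoma cells seeded at 3 × […] cells/well overnight in complete RPMI 1640. Treated with compound from DMSO stock (1% DMSO final), with or without E. coli nitroreductase (6 mg/2 mL DPBS stock) and NADPH (0.5 mM stock in DPBS). Incubated 72 h at 37 °C. MTT added for 4 h, formazan dissolved in DMSO, absorbance read at 570 nm for viability.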

[3] = Stability of the compound in phosphate buffer at pH 7.0 assessed as compound remaining at 50 uM after 1 hr by HPLC analysis in absence of Escherichia coli NTR and presence of NADPH; format: physicochemical; conditions: pH 7, 1 h
Procedure, shortened: (§2)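 Compound at 50 µM (from a 10 mM DMSO stock) was stirred at 37 °C in pH 7.0 phosphate buffer with NADPH, with or without E. coli nitroreductase; the blank had no enzyme. After 1 h, an aliquot was analysed by reverse-phase C-18 HPLC (70% MeCN:H2O, 1 mL/min) for compound remaining. Values are averages of two independent runs.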

[4] = Prodrug conversion in phosphate buffer at pH 7.0 assessed as Escherichia coli NTR-mediated decomposition measuring nitric oxide release at 50 uM after 1 hr by chemiluminescence assay in presence of NADPH; format: physicochemical; conditions: pH 7, 1 h
Procedure, shortened: (§3)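 Compound at 50 µM was incubated at 37 °C in pH 7.0 phosphate buffer with NADPH, with or without E. coli nitroreductase. After 1 h, an aliquot was injected into a chemiluminescence NO analyser (argon carrier) whose reservoir held NaI/acetic acid, so nitrite was also counted as NO. The signal was calibrated against NaNO2 standards. Values are averages of two independent runs.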

[5] = tested on: DLD-1; experiment: Antiproliferative activity against human DLD1 cells assessed as cell viability at 75 uM after 72 hrs by MTT assay in absence of Escherichia coli NTR and presence of NADPH; format: functional; conditions: DLD-1, 72 h, read-out: Activity; procedure, shortened: as §1
[6] = Prodrug conversion in phosphate buffer at pH 7.0 assessed as Escherichia coli NTR-mediated decomposition measuring compound remaining at 50 uM after 1 hr by HPLC analysis in presence of NADPH; format: physicochemical; conditions: pH 7, 1 h; procedure, shortened: as §2
[7] = Stability of the compound in phosphate buffer at pH 7.0 assessed as nitric oxide release at 50 uM after 1 hr by chemiluminescence assay in absence of Escherichia coli NTR and presence of NADPH; format: physicochemical; conditions: pH 7, 1 h; procedure, shortened: as §3
[8] = tested on: DLD-1; experiment: Antiproliferative activity against human DLD1 cells assessed as cell viability at 50 uM after 72 hrs by MTT assay in presence of Escherichia coli NTR and NADPH (reference value: 107.4%); format: functional; conditions: DLD-1, 72 h, read-out: Activity; procedure, shortened: as §1
[9] = tested on: DLD-1; experiment: Antiproliferative activity against human DLD1 cells assessed as cell viability at 25 uM after 72 hrs by MTT assay in absence of Escherichia coli NTR and NADPH (reference value: 107.4%); format: functional; conditions: DLD-1, 72 h, read-out: Activity; procedure, shortened: as §1
[10] = tested on: DLD-1; experiment: Antiproliferative activity against human DLD1 cells assessed as cell viability at 100 uM after 72 hrs by MTT assay in absence of Escherichia coli NTR and NADPH (reference value: 107.4%); format: functional; conditions: DLD-1, 72 h, read-out: Activity; procedure, shortened: as §1
[11] = tested on: DLD-1; experiment: Cytotoxicity against human DLD1 cells assessed as cell viability at 25 uM after 72 hrs by MTT assay in presence of Escherichia coli NTR and NADPH (reference value: 107.4%); format: functional; conditions: DLD-1, 72 h, read-out: Activity; procedure, shortened: as §1
[12] = tested on: DLD-1; experiment: Antiproliferative activity against human DLD1 cells assessed as cell viability at 100 uM after 72 hrs by MTT assay in presence of Escherichia coli NTR and NADPH (reference value: 107.4%); format: functional; conditions: DLD-1, 72 h, read-out: Activity; procedure, shortened: as §1
[13] = tested on: DLD-1; experiment: Antiproliferative activity against human DLD1 cells assessed as cell viability at 50 uM after 72 hrs by MTT assay in absence of Escherichia coli NTR and NADPH (reference value: 107.4%); format: functional; conditions: DLD-1, 72 h, read-out: Activity; procedure, shortened: as §1
[14] = tested on: DLD-1; experiment: Antiproliferative activity against human DLD1 cells assessed as cell viability at 1 uM after 72 hrs by MTT assay in presence of Escherichia coli NTR and NADPH (reference value: 86.3%); format: functional; conditions: DLD-1, 72 h, read-out: Activity; procedure, shortened: as §1
[15] = Prodrug conversion in phosphate buffer at pH 6.5 assessed as Escherichia coli NTR-mediated decomposition measuring nitric oxide release at 50 uM after 5 mins; format: physicochemical; conditions: pH 6.5, 5 min
Procedure, shortened: (§4)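 Compound at 50 µM was reacted with E. coli nitroreductase and NADPH in phosphate buffer at pH 6.5 or at pH 7.4 (PBS), stirred at 37 °C. Aliquots were injected at set time points into a chemiluminescence NO analyser with an NaI/acetic acid reservoir, which also converts nitrite to NO. The signal was calibrated with NaNO2 standards.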

[16] = tested on: HeLa; experiment: Cytotoxicity against human HeLa cells assessed as cell viability at 1 uM after 72 hrs by MTT assay in presence of Escherichia coli NTR and NADPH (reference value: 67.2%); format: functional; conditions: read-out: Activity
[17] = tested on: HeLa; experiment: Cytotoxicity against human HeLa cells assessed as cell viability after 72 hrs by MTT assay in presence of Escherichia coli NTR and NADPH; format: functional, cell-based
[18] = tested on: DLD-1; experiment: Antiproliferative activity against human DLD1 cells assessed as cell viability at 25 uM after 72 hrs by MTT assay in absence of Escherichia coli NTR and presence of NADPH (reference value: 74.8%); format: functional; conditions: DLD-1, 72 h, read-out: Activity; procedure, shortened: as §1
[19] = tested on: HeLa; experiment: Cytotoxicity against human HeLa cells assessed as cell viability at 1 uM after 72 hrs by MTT assay in absence of Escherichia coli NTR and NADPH (reference value: 88.2%); format: functional; conditions: read-out: Activity
[20] = tested on: HeLa; experiment: Cytotoxicity against human HeLa cells assessed as cell viability at 25 uM after 72 hrs by MTT assay in presence of Escherichia coli NTR and NADPH (reference value: 67.2%); format: functional; conditions: read-out: Activity
[21] = tested on: HeLa; experiment: Cytotoxicity against human HeLa cells assessed as cell viability at 10 uM after 72 hrs by MTT assay in presence of Escherichia coli NTR and NADPH (reference value: 67.2%); format: functional; conditions: read-out: Activity
[22] = Prodrug conversion in phosphate buffer at pH 7.4 assessed as Escherichia coli NTR-mediated decomposition measuring nitric oxide release at 50 uM after 5 mins; format: physicochemical; conditions: pH 7.4, 5 min; procedure, shortened: as §4
[23] = tested on: DLD-1; experiment: Antiproliferative activity against human DLD1 cells assessed as cell viability at 10 uM after 72 hrs by MTT assay in presence of Escherichia coli NTR and NADPH (reference value: 86.3%); format: functional; conditions: DLD-1, 72 h, read-out: Activity; procedure, shortened: as §1
[24] = tested on: DLD-1; experiment: Antiproliferative activity against human DLD1 cells assessed as cell viability at 25 uM after 72 hrs by MTT assay in presence of Escherichia coli NTR and NADPH (reference value: 86.3%); format: functional; conditions: DLD-1, 72 h, read-out: Activity; procedure, shortened: as §1
[25] = tested on: HeLa; experiment: Cytotoxicity against human HeLa cells assessed as cell viability at 25 uM after 72 hrs by MTT assay in absence of Escherichia coli NTR and NADPH (reference value: 88.2%); format: functional; conditions: read-out: Activity
[26] = tested on: HeLa; experiment: Cytotoxicity against human HeLa cells assessed as cell viability at 10 uM after 72 hrs by MTT assay in absence of Escherichia coli NTR and NADPH (reference value: 88.2%); format: functional; conditions: read-out: Activity
[27] = tested on: DLD-1; experiment: Antiproliferative activity against human DLD1 cells assessed as cell viability at 10 uM after 72 hrs by MTT assay in absence of Escherichia coli NTR and presence of NADPH (reference value: 74.8%); format: functional; conditions: DLD-1, 72 h, read-out: Activity; procedure, shortened: as §1
[28] = tested on: DLD-1; experiment: Antiproliferative activity against human DLD1 cells assessed as cell viability at 1 uM after 72 hrs by MTT assay in absence of Escherichia coli NTR and presence of NADPH (reference value: 74.8%); format: functional; conditions: DLD-1, 72 h, read-out: Activity; procedure, shortened: as §1

CCN(CC)/[N+]([O-])=N/[O-].[Na+]
t1/2 [1]: 120 s

CN(C)/[N+]([O-])=N/OCc1ccc([N+](=O)[O-])cc1
viability at 75 µM [2]: 32.2%
Stability [3]: Stable
Drug metabolism [4]: 13.6 µM
viability at 75 µM [5]: 74.7%
Stability [6]: 60%
Stability [7]: Stable

O=C(OCc1ccc([N+](=O)[O-])cc1)c1ccccc1
Stability [3]: Stable
Drug metabolism [4]: 1.1 µM
viability at 50 µM [8]: 85.5%
viability at 25 µM [9]: 98.3%
viability at 100 µM [10]: 84.5%
Stability [6]: 68%
Stability [7]: Stable
viability at 25 µM [11]: 93.4%
viability at 100 µM [12]: 50.5%
viability at 50 µM [13]: 89.2%

CCN(CC)/[N+]([O-])=N/OCc1ccc([N+](=O)[O-])cc1
viability at 75 µM [2]: 27.5%
Stability [3]: Stable
Drug metabolism [4]: 6.8 µM
viability at 75 µM [5]: 79.2%
Stability [6]: 60%
Stability [7]: Stable

[Na+].[O-]/N=[N+](\[O-])N1CCCC1
t1/2 [1]: 2 s

CN(C)/[N+]([O-])=N/[O-].[Na+]
t1/2 [1]: 24 s

CC1CCCCN1/[N+]([O-])=N/OCc1ccc([N+](=O)[O-])cc1 (configuration not stated)
viability at 1 µM [14]: 38.6%
Drug metabolism [15]: 6 µM
viability at 1 µM [16]: 56.6%
viability at 75 µM [2]: 10.2%
Activity [17]: Dose-dependent effect
viability at 25 µM [18]: 63.7%
Stability [3]: Stable
viability at 1 µM [19]: 76.9%
Drug metabolism [4]: 19.7 µM
viability at 25 µM [20]: 6.9%
viability at 10 µM [21]: 31.1%
Drug metabolism [22]: 17 µM
viability at 10 µM [23]: 30.8%
viability at 25 µM [24]: 12.5%
viability at 25 µM [25]: 24.6%
viability at 75 µM [5]: 53%
viability at 10 µM [26]: 65.3%
Stability [6]: 31%
Stability [7]: Stable
viability at 10 µM [27]: 69.1%
viability at 1 µM [28]: 82.1%

O=[N+]([O-])c1ccc(CO/N=[N+](\[O-])N2CCCC2)cc1
viability at 75 µM [2]: 48.5%
Stability [3]: Stable
Drug metabolism [4]: 18.3 µM
viability at 75 µM [5]: 68.6%
Stability [6]: 28%
Stability [7]: Stable
